ChEMBL document CHEMBL2384926, “Asperterrestide A, a cytotoxic cyclic tetrapeptide from the marine-derived fungus Aspergillus terreus SCSGAF0162” (J Nat Prod, 2013)

Assays:
[1] = test system: U-937; assay: Cytotoxicity against human U937 cells by MTT assay; format: functional, cell-based
Outline: (§1)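 MTT assay on the human tumour lines U937 (leukemic monocyte lymphoma), K562 (erythroid leukemia), BGC-823 (gastric carcinoma), MOLT-4 (acute lymphoblastic leukemia), MCF-7 (breast adenocarcinoma) and A549 (lung carcinoma). Taxol served as the positive control. Values reported as IC50.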

[2] = test system: Influenza A virus; assay: Antiviral activity against Influenza A virus A/Hong Kong/8/68(H3N2) infected in dog MDCK cells after 3 days by CPE assay; format: functional, organism-based; details: 72 h
Outline: (§2)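 Cytopathic effect (CPE) assay measuring inhibition of virus replication in MDCK cells. Strains were A/WSN/33 (H1N1, M2-resistant) and A/Hong Kong/8/68 (H3N2, M2-sensitive). Ribavirin served as the positive control. Values reported as IC50.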

[3] = test system: Influenza A virus; assay: Antiviral activity against Influenza A virus (A/WSN/1933(H1N1)) infected in dog MDCK cells after 3 days by CPE assay; format: functional, organism-based; details: 72 h; outline: as §2
[4] = test system: MOLT-4; assay: Cytotoxicity against human MOLT4 cells by MTT assay; format: functional, cell-based; outline: as §1
[5] = test system: BGC-823; assay: Cytotoxicity against human BGC823 cells by MTT assay; format: functional, cell-based; outline: as §1
[6] = test system: K562; assay: Cytotoxicity against human K562 cells by MTT assay; format: functional, cell-based; outline: as §1

Structure (SMILES) | IC50 [1] | IC50 [2] | IC50 [3] | IC50 [4] | IC50 [5] | IC50 [6]
CC[C@@H](C)[C@H]1NC(=O)[C@@H](C)NC(=O)c2ccccc2NC(=O)[C@@H]([C@@H](O)c2ccccc2)N(C)C1=O | 6.4 µM | 8.1 µM | 15 µM | 6.2 µM |  | 
CC(=O)O[C@H]1C(=O)[C@@]2(C)[C@H]([C@H](OC(=O)c3ccccc3)[C@]3(O)C[C@H](OC(=O)[C@H](O)[C@@H](NC(=O)c4ccccc4)c4ccccc4)C(C)=C1C3(C)C)[C@]1(OC(C)=O)CO[C@@H]1C[C@@H]2O [PACLITAXEL] | 0.0019 µM |  |  | 0.0018 µM | 0.0035 µM | 0.0049 µM
NC(=O)c1ncn([C@@H]2O[C@H](CO)[C@@H](O)[C@H]2O)n1 [RIBAVIRIN] |  | 0.41 µM | 20.2 µM |  |  | 
